Test results: ChEMBL document CHEMBL1153366, “Synthesis, discovery and preliminary SAR study of benzofuran derivatives as angiogenesis inhibitors” (Bioorg Med Chem Lett, 2009); call rule not given here

How the values were obtained:
Format in all cases: functional, cell-based
HUVEC = assay: Antiproliferative activity against HUVEC after 96 hrs by MTT method; conditions: Homo sapiens
In short: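 HUVECs seeded at 1000 cells/well in 96-well plates and left to attach 20 h. Compound added in 0.1% DMSO at several concentrations, with a carrier-only control. Each concentration run in triplicate. After 96 h exposure, viability was read by MTT and expressed relative to control. IC50 was derived from viability versus concentration.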

A549 = assay: Antiproliferative activity against human A549 cells after 96 hrs by MTT method
In short: (§1)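 Cancer cells seeded at 1500 cells/well in 96-well plates and allowed 20 h to attach. They were then exposed to compound in 0.1% DMSO over a range of concentrations, with an equal volume of carrier as control, in triplicate. After 96 h, MTT was used to give relative viability. IC50 came from the viability versus concentration relationship.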

Bel-7402 = assay: Antiproliferative activity against human Bel7402 cells after 96 hrs by MTT method; in short: as §1
MCF7 = assay: Antiproliferative activity against human MCF7 cells after 96 hrs by MTT method; in short: as §1

Row | SMILES | IC50 (HUVEC) [µM] | IC50 (A549) | IC50 (Bel-7402) | IC50 (MCF7)
1 | CCOC(=O)/C=C/c1c(C(=O)OCC)oc2ccc(O)cc12 | 32.6 | Not Active | Not Active | Not Active
2 | CCOC(=O)/C=C/c1oc2ccc(O)cc2c1C | > 50 | Not Active | Not Active | Not Active
3 | CCOC(=O)/C=C/c1c(C)oc2ccc(O)cc12 | 27.6 | Not Active | Not Active | Not Active
4 | CCOC(=O)/C=C/c1oc2ccc(O)cc2c1C(=O)OCC | 4.3 | Not Active | Not Active | Not Active
